Converted amounts (≈) assume the structure as drawn.
What was measured:
Format in all cases: functional
[1] = test system: Mycobacterium kansasii; assay: Antimycobacterial activity against Mycobacterium kansasii 6509/96 after 7 days by micromethod; settings: 6509/96, 168 h
How it was run: (§1)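 Micromethod in Sula semisynthetic medium, with compounds added as DMSO solutions at 1000, 500, 250, 125, 62, 32, 16, 8, 4, 2, 1, 0.5, 0.25. Inoculum dilutions: H37Rv 10^-3; M. avium 330/88 10^-5; M. kansasii 235/80 10^-4; M. kansasii 6509/96 10^-5. Incubated at 37 °C, read at 14 and 21 days, and at 7 days for M. kansasii. MIC was the lowest concentration inhibiting growth.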

[2] = test system: Mycobacterium tuberculosis; assay: Antimycobacterial activity against Mycobacterium tuberculosis H37Rv 331/88 after 21 days by micromethod; settings: H37Rv 331/88, 504 h; how it was run: as §1
[3] = test system: Mycobacterium kansasii; assay: Antimycobacterial activity against Mycobacterium kansasii 6509/96 after 14 days by micromethod; settings: 6509/96, 336 h; how it was run: as §1
[4] = test system: Mycobacterium kansasii; assay: Antimycobacterial activity against Mycobacterium kansasii 235/80 after 7 days by micromethod; settings: 235/80, 168 h; how it was run: as §1
[5] = test system: Mycobacterium kansasii; assay: Antimycobacterial activity against Mycobacterium kansasii 235/80 after 21 days by micromethod; settings: 235/80, 504 h; how it was run: as §1
[6] = test system: Mycobacterium tuberculosis; assay: Antimycobacterial activity against drug-sensitive Mycobacterium tuberculosis
[7] = test system: Mycobacterium tuberculosis; assay: Antimycobacterial activity against Mycobacterium tuberculosis H37Rv 331/88 after 14 days by micromethod; settings: H37Rv 331/88, 336 h; how it was run: as §1
[8] = test system: Mycobacterium avium; assay: Antimycobacterial activity against multidrug-resistant Mycobacterium avium 330/88 after 14 days by micromethod; settings: 330/88, 336 h; how it was run: as §1
[9] = test system: Mycobacterium kansasii; assay: Antimycobacterial activity against Mycobacterium kansasii
[10] = test system: Mycobacterium avium; assay: Antimycobacterial activity against Mycobacterium avium
[11] = test system: Mycobacterium kansasii; assay: Antimycobacterial activity against Mycobacterium kansasii 6509/96 after 21 days by micromethod; settings: 6509/96, 504 h; how it was run: as §1
[12] = test system: Mycobacterium avium; assay: Antimycobacterial activity against multidrug-resistant Mycobacterium avium 330/88 after 21 days by micromethod; settings: 330/88, 504 h; how it was run: as §1
[13] = test system: Mycobacterium kansasii; assay: Antimycobacterial activity against Mycobacterium kansasii 235/80 after 14 days by micromethod; settings: 235/80, 336 h; how it was run: as §1
[14] = test system: Staphylococcus aureus; assay: Antibacterial activity against Staphylococcus aureus CCM 4516/08 after 24 hrs by broth microdilution method; settings: CCM 4516/08, 24 h
How it was run: (§2)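 Broth microdilution following […], with twofold compound dilutions in Mueller-Hinton bouillon. Incubated 24 and 48 h at 35 °C in the dark in a humid atmosphere. MIC (IC80) was taken as ≥80% growth reduction versus control, read visually and photometrically.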

[15] = test system: Lichtheimia corymbifera; assay: Antifungal activity against Absidia corymbifera 272 after 48 hrs by broth microdilution method; settings: Lichtheimia corymbifera, 272, 48 h
[16] = test system: Enterococcus sp.; assay: Antibacterial activity against Enterococcus sp. J14365/08 after 48 hrs by broth microdilution method; settings: J14365/08, 48 h; how it was run: as §2
[17] = test system: Pichia kudriavzevii; assay: Antifungal activity against Candida krusei E28 after 24 hrs by broth microdilution method; settings: E28, 24 h
[18] = test system: Trichosporon beigelii; assay: Antifungal activity against Trichosporon beigelii 1188 after 24 hrs by broth microdilution method; settings: Trichosporon beigelii, 1188, 24 h
[19] = test system: Lichtheimia corymbifera; assay: Antifungal activity against Absidia corymbifera 272 after 24 hrs by broth microdilution method; settings: Lichtheimia corymbifera, 272, 24 h
[20] = test system: Candida tropicalis; assay: Antifungal activity against Candida tropicalis 156 after 48 hrs by broth microdilution method; settings: Candida tropicalis, 156, 48 h
[21] = test system: Escherichia coli; assay: Antibacterial activity against Escherichia coli CCM 4517 after 48 hrs by broth microdilution method; settings: CCM 4517, 48 h; how it was run: as §2
[22] = test system: Candida albicans; assay: Antifungal activity against Candida albicans ATCC 44859 after 24 hrs by broth microdilution method; settings: ATCC 44859, 24 h
[23] = test system: Staphylococcus aureus; assay: Antibacterial activity against methicillin-resistant Staphylococcus aureus H5996/08 after 48 hrs by broth microdilution method; settings: H5996/08, 48 h; how it was run: as §2
[24] = test system: Candida tropicalis; assay: Antifungal activity against Candida tropicalis 156 after 24 hrs by broth microdilution method; settings: Candida tropicalis, 156, 24 h
[25] = test system: Candida albicans; assay: Antifungal activity against Candida albicans ATCC 44859 after 48 hrs by broth microdilution method; settings: ATCC 44859, 48 h
[26] = test system: Trichophyton mentagrophytes; assay: Antifungal activity against Trichophyton mentagrophytes after 48 hrs by broth microdilution method
[27] = test system: Aspergillus fumigatus; assay: Antifungal activity against Aspergillus fumigatus 231 after 48 hrs by broth microdilution method; settings: Aspergillus fumigatus, 231, 48 h
[28] = test system: Aspergillus fumigatus; assay: Antifungal activity against Aspergillus fumigatus 231 after 24 hrs by broth microdilution method; settings: Aspergillus fumigatus, 231, 24 h
[29] = test system: Pichia kudriavzevii; assay: Antifungal activity against Candida krusei E28 after 48 hrs by broth microdilution method; settings: E28, 48 h
[30] = test system: Staphylococcus aureus; assay: Antibacterial activity against Staphylococcus aureus CCM 4516/08 after 48 hrs by broth microdilution method; settings: CCM 4516/08, 48 h; how it was run: as §2
[31] = test system: Trichosporon beigelii; assay: Antifungal activity against Trichosporon beigelii 1188 after 48 hrs by broth microdilution method; settings: Trichosporon beigelii, 1188, 48 h
[32] = test system: Escherichia coli; assay: Antibacterial activity against Escherichia coli CCM 4517 after 24 hrs by broth microdilution method; settings: CCM 4517, 24 h; how it was run: as §2
[33] = test system: Trichophyton mentagrophytes; assay: Antifungal activity against Trichophyton mentagrophytes after 24 hrs by broth microdilution method
[34] = test system: Enterococcus sp.; assay: Antibacterial activity against Enterococcus sp. J14365/08 after 24 hrs by broth microdilution method; settings: J14365/08, 24 h; how it was run: as §2
[35] = test system: Nakaseomyces glabratus; assay: Antifungal activity against Candida glabrata 20/I after 24 hrs by broth microdilution method
[36] = test system: Staphylococcus epidermidis; assay: Antibacterial activity against Staphylococcus epidermidis H6966/08 after 48 hrs by broth microdilution method; settings: H6966/08, 48 h; how it was run: as §2
[37] = test system: Staphylococcus epidermidis; assay: Antibacterial activity against Staphylococcus epidermidis H6966/08 after 24 hrs by broth microdilution method; settings: H6966/08, 24 h; how it was run: as §2
[38] = test system: Klebsiella pneumoniae; assay: Antibacterial activity against Klebsiella pneumoniae D11750/08 after 48 hrs by broth microdilution method; settings: D11750/08, 48 h; how it was run: as §2
[39] = test system: Klebsiella pneumoniae; assay: Antibacterial activity against Klebsiella pneumoniae D11750/08 after 24 hrs by broth microdilution method; settings: D11750/08, 24 h; how it was run: as §2
[40] = test system: Staphylococcus aureus; assay: Antibacterial activity against methicillin-resistant Staphylococcus aureus H5996/08 after 24 hrs by broth microdilution method; settings: H5996/08, 24 h; how it was run: as §2
[41] = test system: Nakaseomyces glabratus; assay: Antifungal activity against Candida glabrata 20/I after 48 hrs by broth microdilution method

## CC(=O)N[C@@H](Cc1ccccc1)C(=O)Oc1ccc(Cl)cc1C(=O)Nc1cccc(Cl)c1
[1]
  MIC: 2 µM (≈ 0.943 µg/mL)
[2]
  MIC: 4 µM (≈ 1.89 µg/mL)
[3]
  MIC: 8 µM (≈ 3.77 µg/mL)
[4]
  MIC: 8 µM (≈ 3.77 µg/mL)
[5]
  MIC: 8 µM (≈ 3.77 µg/mL)
[6]
  MIC: 1 µM (≈ 0.471 µg/mL)
[7]
  MIC: 2 µM (≈ 0.943 µg/mL)
[8]
  MIC: 8 µM (≈ 3.77 µg/mL)
[9]
  MIC: 1 µM (≈ 0.471 µg/mL)
[10]
  MIC: 1 µM (≈ 0.471 µg/mL)
[11]
  MIC: 8 µM (≈ 3.77 µg/mL)
[12]
  MIC: 32 µM (≈ 15.1 µg/mL)
[13]
  MIC: 8 µM (≈ 3.77 µg/mL)

## CC(=O)N[C@@H](Cc1ccccc1)C(=O)Oc1ccc(Cl)cc1C(=O)Nc1ccc(Cl)cc1
[14]
  MIC: 62.5 µM (≈ 29.5 µg/mL)
[15]
  MIC: 15.6 µM (≈ 7.36 µg/mL)
[16]
  MIC: > 125 µM
[17]
  MIC: > 125 µM
[18]
  MIC: 3.9 µM (≈ 1.84 µg/mL)
[1]
  MIC: 2 µM (≈ 0.943 µg/mL)
[19]
  MIC: 3.9 µM (≈ 1.84 µg/mL)
[20]
  MIC: > 125 µM
[21]
  MIC: > 125 µM
[2]
  MIC: 4 µM (≈ 1.89 µg/mL)
[22]
  MIC: > 125 µM
[23]
  MIC: > 125 µM
[3]
  MIC: 4 µM (≈ 1.89 µg/mL)
[24]
  MIC: > 125 µM
[25]
  MIC: > 125 µM
[4]
  MIC: 4 µM (≈ 1.89 µg/mL)
[5]
  MIC: 4 µM (≈ 1.89 µg/mL)
[26]
  MIC: 62.5 µM (≈ 29.5 µg/mL)
[27]
  MIC: 125 µM (≈ 58.9 µg/mL)
[28]
  MIC: 31.2 µM (≈ 14.7 µg/mL)
[29]
  MIC: > 125 µM
[30]
  MIC: > 125 µM
[31]
  MIC: 3.9 µM (≈ 1.84 µg/mL)
[6]
  MIC: 1 µM (≈ 0.471 µg/mL)
[7]
  MIC: 4 µM (≈ 1.89 µg/mL)
[32]
  MIC: > 125 µM
[33]
  MIC: 31.2 µM (≈ 14.7 µg/mL)
[34]
  MIC: 125 µM (≈ 58.9 µg/mL)
[8]
  MIC: 8 µM (≈ 3.77 µg/mL)
[35]
  MIC: > 125 µM
[36]
  MIC: > 125 µM
[37]
  MIC: 125 µM (≈ 58.9 µg/mL)
[9]
  MIC: 1 µM (≈ 0.471 µg/mL)
[10]
  MIC: 1 µM (≈ 0.471 µg/mL)
[11]
  MIC: 8 µM (≈ 3.77 µg/mL)
[12]
  MIC: 16 µM (≈ 7.54 µg/mL)
[38]
  MIC: > 125 µM
[39]
  MIC: > 125 µM
[40]
  MIC: 125 µM (≈ 58.9 µg/mL)
[13]
  MIC: 4 µM (≈ 1.89 µg/mL)
[41]
  MIC: > 125 µM

## OC(Cn1cncn1)(Cn1cncn1)c1ccc(F)cc1F [FLUCONAZOLE]
[15]
  MIC: > 125 µM
[17]
  MIC: 3.91 µM (≈ 1.2 µg/mL)
[18]
  MIC: 0.24 µM (≈ 0.0735 µg/mL)
[19]
  MIC: > 125 µM
[20]
  MIC: > 125 µM
[22]
  MIC: 0.06 µM (≈ 0.0184 µg/mL)
[24]
  MIC: 0.12 µM (≈ 0.0368 µg/mL)
[25]
  MIC: 0.12 µM (≈ 0.0368 µg/mL)
[26]
  MIC: 3.91 µM (≈ 1.2 µg/mL)
[27]
  MIC: > 125 µM
[28]
  MIC: > 125 µM
[29]
  MIC: 15.6 µM (≈ 4.78 µg/mL)
[31]
  MIC: 0.48 µM (≈ 0.147 µg/mL)
[33]
  MIC: 1.95 µM (≈ 0.597 µg/mL)
[35]
  MIC: 0.98 µM (≈ 0.3 µg/mL)
[41]
  MIC: 3.91 µM (≈ 1.2 µg/mL)

## NNC(=O)c1ccncc1 [ISONIAZID]
[1]
  MIC: 2 µM (≈ 0.274 µg/mL)
[2]
  MIC: 0.5 µM (≈ 0.0686 µg/mL)
[3]
  MIC: 4 µM (≈ 0.549 µg/mL)
[4]
  MIC: > 250 µM
[5]
  MIC: > 250 µM
[7]
  MIC: 0.5 µM (≈ 0.0686 µg/mL)
[8]
  MIC: > 250 µM
[11]
  MIC: 4 µM (≈ 0.549 µg/mL)
[12]
  MIC: > 250 µM
[13]
  MIC: > 250 µM

— ChEMBL document CHEMBL1629494, “New amino acid esters of salicylanilides active against MDR-TB and other microbes” (Eur J Med Chem, 2010)
